From ChEMBL document CHEMBL1155349, “Identification of small molecule inhibitors of proline-rich tyrosine kinase 2 (Pyk2) with osteogenic activity in osteoblast cells” (Bioorg Med Chem Lett, 2009)

Columns and labels:
[1] = molecular target: Focal adhesion kinase 1 (Homo sapiens, UniProt Q05397); test: Inhibition of human FAK by HTRF assay
[2] = molecular target: T1, Protein-tyrosine kinase 2-beta (Homo sapiens, UniProt Q14289); test: Inhibition of human Pyk2 by HTRF assay
[3] = molecular target: T1, Protein-tyrosine kinase 2-beta; test: Inhibition of human PyK2 Y402 autophosphorylation expressed in 293T cells by immunofluorescence assay; assay type: cell-based
[4] = molecular target: Protein-tyrosine kinase 2-beta (Mus musculus) (UniProt Q9QVP9); test: (§1) Inhibition of mouse Pyk2 in […] cells assessed as increase in alkaline phosphatase level; assay type: cell-based
Protein-tyrosine kinase 2-beta (Mus musculus), sequence (Q9QVP9 whole entry, looked up): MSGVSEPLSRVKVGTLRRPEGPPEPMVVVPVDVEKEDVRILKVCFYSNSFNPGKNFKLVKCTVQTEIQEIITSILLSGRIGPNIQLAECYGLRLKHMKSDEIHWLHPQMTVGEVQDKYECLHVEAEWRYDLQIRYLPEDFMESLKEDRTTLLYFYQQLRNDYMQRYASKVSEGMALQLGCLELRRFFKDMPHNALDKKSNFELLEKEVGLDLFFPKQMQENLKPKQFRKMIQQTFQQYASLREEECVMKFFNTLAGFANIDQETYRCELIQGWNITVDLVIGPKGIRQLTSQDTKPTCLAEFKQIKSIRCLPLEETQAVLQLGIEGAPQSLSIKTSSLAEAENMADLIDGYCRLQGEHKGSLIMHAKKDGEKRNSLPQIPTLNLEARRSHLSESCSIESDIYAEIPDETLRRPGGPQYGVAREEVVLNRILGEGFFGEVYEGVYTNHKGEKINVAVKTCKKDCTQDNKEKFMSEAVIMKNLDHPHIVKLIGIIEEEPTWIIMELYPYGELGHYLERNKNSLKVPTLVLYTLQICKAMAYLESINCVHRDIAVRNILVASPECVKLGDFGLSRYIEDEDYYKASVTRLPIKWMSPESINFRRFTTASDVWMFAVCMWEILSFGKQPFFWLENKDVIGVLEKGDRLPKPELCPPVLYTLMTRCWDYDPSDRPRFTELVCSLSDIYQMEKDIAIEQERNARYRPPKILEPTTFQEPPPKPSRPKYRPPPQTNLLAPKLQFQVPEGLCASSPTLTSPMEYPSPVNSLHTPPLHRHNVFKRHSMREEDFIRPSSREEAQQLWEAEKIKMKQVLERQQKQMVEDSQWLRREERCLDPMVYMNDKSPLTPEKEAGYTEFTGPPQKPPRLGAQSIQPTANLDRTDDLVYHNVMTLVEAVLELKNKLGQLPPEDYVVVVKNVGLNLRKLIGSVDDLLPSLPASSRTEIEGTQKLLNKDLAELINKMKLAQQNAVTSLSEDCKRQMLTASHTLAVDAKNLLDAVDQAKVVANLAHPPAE
How it was run: (§2)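 MC3T3 osteoblast cells were grown with increasing inhibitor concentrations for up to 3 weeks. Alkaline phosphatase, osteocalcin and calcium were measured as osteogenic markers after three weeks in culture, and ALP was also measured at additional time points. EC50 values came from the dose-response. Culture and dosing conditions followed an earlier report.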

[5] = molecular target: T2, Protein-tyrosine kinase 2-beta (Mus musculus, UniProt Q9QVP9); test: as §1; assay type: cell-based; how it was run: as §2
T2 sequence (Q9QVP9 whole entry): as the sequence (Q9QVP9 whole entry, looked up) above

[6] = molecular target: Protein-tyrosine kinase 2-beta (Mus musculus) (UniProt Q9QVP9); test: (§3) Inhibition of mouse Pyk2 in […] cells assessed as increase in osteocalcin level; assay type: cell-based; how it was run: as §2
[7] = molecular target: T2, Protein-tyrosine kinase 2-beta; test: as §3; assay type: cell-based; how it was run: as §2
[8] = molecular target: Protein-tyrosine kinase 2-beta (Mus musculus) (UniProt Q9QVP9); test: Inhibition of mouse Pyk2 in […] cells assessed as increase in calcium level; assay type: cell-based; how it was run: as §2
[9] = molecular target: Tyrosine-protein kinase JAK1 (Homo sapiens, UniProt P23458); test: Inhibition of Jak1
Tyrosine-protein kinase JAK1, sequence (P23458 whole entry): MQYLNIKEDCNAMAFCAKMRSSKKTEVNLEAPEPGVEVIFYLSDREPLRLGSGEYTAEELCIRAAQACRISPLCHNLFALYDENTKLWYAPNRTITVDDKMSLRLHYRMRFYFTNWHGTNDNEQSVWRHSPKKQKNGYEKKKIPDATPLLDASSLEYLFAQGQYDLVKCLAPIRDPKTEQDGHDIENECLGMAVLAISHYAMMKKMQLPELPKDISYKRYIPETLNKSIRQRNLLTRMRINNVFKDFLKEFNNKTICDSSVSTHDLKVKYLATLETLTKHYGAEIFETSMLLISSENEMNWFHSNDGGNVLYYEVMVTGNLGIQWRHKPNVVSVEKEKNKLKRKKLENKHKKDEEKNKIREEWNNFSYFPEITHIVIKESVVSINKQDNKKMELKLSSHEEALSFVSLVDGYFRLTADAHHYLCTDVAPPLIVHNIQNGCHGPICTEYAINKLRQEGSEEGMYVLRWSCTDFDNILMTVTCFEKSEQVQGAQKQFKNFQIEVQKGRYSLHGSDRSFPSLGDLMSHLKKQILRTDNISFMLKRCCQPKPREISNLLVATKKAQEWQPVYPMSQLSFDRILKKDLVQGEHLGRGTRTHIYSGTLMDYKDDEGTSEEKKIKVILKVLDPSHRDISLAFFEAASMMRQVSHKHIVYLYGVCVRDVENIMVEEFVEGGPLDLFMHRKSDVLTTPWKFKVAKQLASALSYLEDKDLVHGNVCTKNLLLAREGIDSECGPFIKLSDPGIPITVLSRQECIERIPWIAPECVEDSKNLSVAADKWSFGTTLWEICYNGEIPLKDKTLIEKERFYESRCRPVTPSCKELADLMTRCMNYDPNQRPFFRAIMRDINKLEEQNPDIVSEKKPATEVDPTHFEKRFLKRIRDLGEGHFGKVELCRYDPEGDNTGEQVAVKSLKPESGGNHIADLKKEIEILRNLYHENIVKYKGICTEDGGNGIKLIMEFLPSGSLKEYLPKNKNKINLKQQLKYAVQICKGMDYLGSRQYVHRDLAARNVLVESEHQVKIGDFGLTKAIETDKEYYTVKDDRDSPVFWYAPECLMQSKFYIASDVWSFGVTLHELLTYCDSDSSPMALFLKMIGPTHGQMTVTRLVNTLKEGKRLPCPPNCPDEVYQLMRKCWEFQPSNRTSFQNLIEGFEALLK

[10] = molecular target: Tyrosine-protein kinase JAK2 (Homo sapiens, UniProt O60674); test: Inhibition of Jak2
[11] = molecular target: T3, Tyrosine-protein kinase JAK3 (Homo sapiens, UniProt P52333); test: Inhibition of Jak3
T3 sequence (P52333 whole entry): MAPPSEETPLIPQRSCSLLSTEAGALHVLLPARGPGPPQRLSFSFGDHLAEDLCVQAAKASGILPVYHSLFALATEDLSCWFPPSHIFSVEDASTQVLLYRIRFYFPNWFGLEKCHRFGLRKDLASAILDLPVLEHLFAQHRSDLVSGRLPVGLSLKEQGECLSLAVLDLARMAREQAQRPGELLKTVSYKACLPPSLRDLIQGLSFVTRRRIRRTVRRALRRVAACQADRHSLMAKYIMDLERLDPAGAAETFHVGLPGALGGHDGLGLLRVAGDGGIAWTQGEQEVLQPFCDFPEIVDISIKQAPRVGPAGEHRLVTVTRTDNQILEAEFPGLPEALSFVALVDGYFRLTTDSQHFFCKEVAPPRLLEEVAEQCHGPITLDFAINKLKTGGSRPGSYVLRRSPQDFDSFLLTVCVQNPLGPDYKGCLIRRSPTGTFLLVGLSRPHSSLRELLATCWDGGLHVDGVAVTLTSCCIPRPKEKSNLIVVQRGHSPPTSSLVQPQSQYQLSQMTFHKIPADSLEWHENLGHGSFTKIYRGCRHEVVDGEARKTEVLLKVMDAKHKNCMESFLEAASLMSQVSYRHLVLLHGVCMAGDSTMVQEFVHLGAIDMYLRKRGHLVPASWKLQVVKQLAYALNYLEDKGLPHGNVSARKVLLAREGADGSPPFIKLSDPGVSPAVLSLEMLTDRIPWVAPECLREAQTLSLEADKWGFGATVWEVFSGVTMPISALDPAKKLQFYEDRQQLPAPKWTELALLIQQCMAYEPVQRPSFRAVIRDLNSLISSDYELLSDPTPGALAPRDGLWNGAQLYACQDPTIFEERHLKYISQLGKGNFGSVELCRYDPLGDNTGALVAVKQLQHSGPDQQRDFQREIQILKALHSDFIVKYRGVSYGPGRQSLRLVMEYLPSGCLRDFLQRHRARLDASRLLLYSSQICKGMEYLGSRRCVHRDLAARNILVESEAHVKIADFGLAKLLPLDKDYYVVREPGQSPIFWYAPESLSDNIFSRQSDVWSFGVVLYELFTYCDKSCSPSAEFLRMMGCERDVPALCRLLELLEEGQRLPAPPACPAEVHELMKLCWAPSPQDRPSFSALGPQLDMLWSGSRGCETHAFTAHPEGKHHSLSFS

[12] = molecular target: T4, Eukaryotic translation initiation factor 2-alpha kinase 3 (Homo sapiens, UniProt Q9NZJ5); test: Inhibition of PEK
T4 sequence (Q9NZJ5 whole entry): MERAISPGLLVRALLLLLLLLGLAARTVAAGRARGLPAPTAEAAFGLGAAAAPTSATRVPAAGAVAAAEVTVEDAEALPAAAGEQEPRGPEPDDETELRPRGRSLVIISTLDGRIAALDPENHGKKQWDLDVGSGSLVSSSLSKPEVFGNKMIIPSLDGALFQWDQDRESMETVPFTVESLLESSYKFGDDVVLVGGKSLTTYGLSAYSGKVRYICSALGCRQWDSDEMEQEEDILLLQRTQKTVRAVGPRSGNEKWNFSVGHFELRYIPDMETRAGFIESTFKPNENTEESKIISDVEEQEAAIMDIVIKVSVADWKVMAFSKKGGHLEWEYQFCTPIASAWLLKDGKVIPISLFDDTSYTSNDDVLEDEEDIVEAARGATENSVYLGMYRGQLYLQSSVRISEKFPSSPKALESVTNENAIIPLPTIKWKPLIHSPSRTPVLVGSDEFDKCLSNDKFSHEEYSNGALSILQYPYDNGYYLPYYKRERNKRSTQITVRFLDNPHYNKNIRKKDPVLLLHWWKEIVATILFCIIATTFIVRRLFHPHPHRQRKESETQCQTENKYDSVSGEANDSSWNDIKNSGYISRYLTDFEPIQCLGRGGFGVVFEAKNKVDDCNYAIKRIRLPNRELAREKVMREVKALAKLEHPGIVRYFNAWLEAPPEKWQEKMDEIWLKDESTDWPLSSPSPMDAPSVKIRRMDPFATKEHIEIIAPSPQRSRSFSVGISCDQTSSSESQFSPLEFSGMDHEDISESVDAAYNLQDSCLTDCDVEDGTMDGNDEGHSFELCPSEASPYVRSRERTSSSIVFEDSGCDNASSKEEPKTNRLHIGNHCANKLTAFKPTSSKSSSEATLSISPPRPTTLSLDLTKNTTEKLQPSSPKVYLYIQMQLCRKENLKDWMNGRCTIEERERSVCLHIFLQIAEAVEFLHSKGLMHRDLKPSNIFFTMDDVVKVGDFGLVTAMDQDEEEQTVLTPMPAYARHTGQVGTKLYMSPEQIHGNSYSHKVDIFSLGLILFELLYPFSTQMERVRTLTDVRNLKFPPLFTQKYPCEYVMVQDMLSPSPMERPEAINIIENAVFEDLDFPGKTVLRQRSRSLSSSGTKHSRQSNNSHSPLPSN

[13] = molecular target: Non-receptor tyrosine-protein kinase TYK2 (Homo sapiens, UniProt P29597); test: Inhibition of TYK2
[14] = molecular target: Interferon-induced, double-stranded RNA-activated protein kinase (Homo sapiens, UniProt P19525); test: Inhibition of PKR
Interferon-induced, double-stranded RNA-activated protein kinase, sequence (P19525 whole entry): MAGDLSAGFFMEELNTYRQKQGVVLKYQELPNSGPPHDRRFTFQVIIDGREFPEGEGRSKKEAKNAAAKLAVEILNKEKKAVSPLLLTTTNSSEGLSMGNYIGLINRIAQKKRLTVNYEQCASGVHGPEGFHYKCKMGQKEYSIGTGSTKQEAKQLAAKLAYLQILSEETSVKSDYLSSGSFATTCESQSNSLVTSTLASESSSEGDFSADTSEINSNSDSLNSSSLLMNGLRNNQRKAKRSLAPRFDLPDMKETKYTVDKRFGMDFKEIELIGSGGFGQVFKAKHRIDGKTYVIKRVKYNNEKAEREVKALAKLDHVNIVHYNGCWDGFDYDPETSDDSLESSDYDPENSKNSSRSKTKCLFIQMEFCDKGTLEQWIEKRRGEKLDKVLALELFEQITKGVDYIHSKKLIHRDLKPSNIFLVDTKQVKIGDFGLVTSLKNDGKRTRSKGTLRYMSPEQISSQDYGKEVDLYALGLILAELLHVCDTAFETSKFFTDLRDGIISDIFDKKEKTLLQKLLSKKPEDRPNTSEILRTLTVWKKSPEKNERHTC

[15] = Inhibition of Aurora 2

Focal adhesion kinase 1, sequence (Q05397 whole entry): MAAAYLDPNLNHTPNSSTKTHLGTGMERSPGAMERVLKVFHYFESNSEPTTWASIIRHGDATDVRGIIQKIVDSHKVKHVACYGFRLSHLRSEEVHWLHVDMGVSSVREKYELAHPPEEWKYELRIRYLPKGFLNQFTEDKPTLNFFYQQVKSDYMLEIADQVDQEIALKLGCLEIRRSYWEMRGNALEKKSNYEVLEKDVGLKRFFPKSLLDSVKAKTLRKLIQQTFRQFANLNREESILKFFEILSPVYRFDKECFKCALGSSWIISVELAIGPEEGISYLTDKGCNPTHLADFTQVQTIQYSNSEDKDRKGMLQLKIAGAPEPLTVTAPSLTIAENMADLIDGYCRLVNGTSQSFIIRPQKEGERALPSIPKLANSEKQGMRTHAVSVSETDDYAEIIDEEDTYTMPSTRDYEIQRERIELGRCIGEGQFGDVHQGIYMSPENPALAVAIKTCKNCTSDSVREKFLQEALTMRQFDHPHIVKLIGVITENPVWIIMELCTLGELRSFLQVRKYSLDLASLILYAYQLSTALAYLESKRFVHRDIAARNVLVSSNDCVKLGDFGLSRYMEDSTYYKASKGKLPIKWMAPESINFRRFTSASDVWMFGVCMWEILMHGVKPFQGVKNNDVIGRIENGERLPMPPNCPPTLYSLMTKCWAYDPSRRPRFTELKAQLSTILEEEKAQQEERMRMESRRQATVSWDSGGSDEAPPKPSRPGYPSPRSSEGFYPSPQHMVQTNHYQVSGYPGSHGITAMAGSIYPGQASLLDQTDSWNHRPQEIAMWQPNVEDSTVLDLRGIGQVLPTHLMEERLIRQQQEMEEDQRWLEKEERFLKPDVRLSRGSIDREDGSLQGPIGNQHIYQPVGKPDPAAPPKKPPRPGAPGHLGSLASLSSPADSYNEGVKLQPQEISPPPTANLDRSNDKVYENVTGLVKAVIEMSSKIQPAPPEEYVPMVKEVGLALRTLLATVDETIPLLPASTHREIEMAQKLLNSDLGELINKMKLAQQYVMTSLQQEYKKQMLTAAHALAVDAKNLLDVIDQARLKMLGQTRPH
T1 sequence (Q14289 whole entry): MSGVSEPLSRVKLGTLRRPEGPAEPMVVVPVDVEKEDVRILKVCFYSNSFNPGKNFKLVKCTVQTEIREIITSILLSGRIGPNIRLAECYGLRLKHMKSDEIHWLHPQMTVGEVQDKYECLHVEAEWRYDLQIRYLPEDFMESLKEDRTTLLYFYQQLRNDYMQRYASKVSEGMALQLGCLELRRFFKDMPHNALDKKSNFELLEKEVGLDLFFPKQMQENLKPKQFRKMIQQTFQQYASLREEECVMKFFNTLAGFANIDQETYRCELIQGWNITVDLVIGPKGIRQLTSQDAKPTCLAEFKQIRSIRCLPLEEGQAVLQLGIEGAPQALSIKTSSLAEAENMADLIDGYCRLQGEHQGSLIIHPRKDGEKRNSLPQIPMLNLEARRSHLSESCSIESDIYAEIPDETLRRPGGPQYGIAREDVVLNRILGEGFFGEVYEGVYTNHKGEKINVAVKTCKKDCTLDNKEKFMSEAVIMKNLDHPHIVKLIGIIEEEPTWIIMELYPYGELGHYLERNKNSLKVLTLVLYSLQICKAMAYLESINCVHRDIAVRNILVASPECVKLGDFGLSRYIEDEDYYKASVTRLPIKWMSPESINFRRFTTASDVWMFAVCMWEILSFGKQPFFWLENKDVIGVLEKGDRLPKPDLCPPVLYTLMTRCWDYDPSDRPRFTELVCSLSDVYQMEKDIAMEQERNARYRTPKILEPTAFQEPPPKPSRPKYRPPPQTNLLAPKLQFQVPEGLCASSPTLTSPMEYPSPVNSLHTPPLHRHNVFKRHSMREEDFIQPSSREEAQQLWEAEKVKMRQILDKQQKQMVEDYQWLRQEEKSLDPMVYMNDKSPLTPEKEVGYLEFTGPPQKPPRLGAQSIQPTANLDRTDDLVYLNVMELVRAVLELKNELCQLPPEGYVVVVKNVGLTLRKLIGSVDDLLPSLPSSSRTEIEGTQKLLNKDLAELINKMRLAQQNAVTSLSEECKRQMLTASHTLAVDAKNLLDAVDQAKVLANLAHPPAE

Molecule `COc1ccc2c(Oc3ccc(NC(=O)c4cc(-c5cccnc5)cn(-c5ccccc5)c4=O)nc3)ccnc2c1` has an IC50 [1] of over 125 µM.

`COc1cc2nccc(Oc3ccc(NC(=O)c4cc(-c5cccnc5)cn(-c5ccccc5)c4=O)nc3)c2cc1OC` gave an IC50 [1] of over 125 µM.

Work on `COc1cc2nccc(Oc3ccc(NC(=O)c4c(N(C)C)ccn(-c5ccccc5)c4=O)nc3)c2cc1OC` yielded an IC50 [1] of over 125 µM.

Molecule `CNc1ccn(-c2ccccc2)c(=O)c1C(=O)Nc1ccc(Oc2ccnc3cc(OC)c(OC)cc23)cn1` has an IC50 [2] of 0.035 µM, an IC50 [1] of 17 µM and an IC50 [3] of 0.11 µM. The Activity [4] was “Dose-dependent effect”, the EC50 [5] was 0.01 µM and the Activity [6] was “Dose-dependent effect”. The EC50 [7] was 0.01 µM, the Activity [8] was “Dose-dependent effect” and the IC50 [9] was over 1 µM. The IC50 [10] was over 1 µM, the IC50 [11] was over 1 µM and the IC50 [12] was over 1 µM. For the same molecule, the IC50 [13] was over 1 µM, the IC50 [14] was over 1 µM and the IC50 [15] was over 1 µM.

With `COc1cc2nccc(Oc3ccc(NC(=O)c4cc(-c5cccs5)cn(-c5ccccc5)c4=O)nc3)c2cc1OC` the IC50 [1] was over 125 µM, the Activity [4] was “Dose-dependent effect” and the EC50 [5] was 0.01 µM. The Activity [6] was “Dose-dependent effect”, the EC50 [7] was 0.01 µM and the Activity [8] was “Dose-dependent effect”.

With `COc1cc2nccc(Oc3ccc(NC(=O)c4c(N5CCN(C)CC5)ccn(-c5ccccc5)c4=O)nc3)c2cc1OC` the IC50 [1] was over 125 µM.

In the case of `CNc1ccn(Cc2ccccc2)c(=O)c1C(=O)Nc1ccc(Oc2ccnc3cc(OC)c(OC)cc23)cn1`, the IC50 [1] is reported as over 125 µM.

With `COc1ccc2c(Oc3ccc(NC(=O)c4cc(-c5cnccn5)cn(-c5ccccc5)c4=O)nc3)ccnc2c1` the IC50 [1] was over 125 µM.

Work on `COCCNc1ccn(-c2ccccc2)c(=O)c1C(=O)Nc1ccc(Oc2ccnc3cc(OC)ccc23)cn1` yielded an IC50 [1] of over 125 µM.
